Data taken from ChEMBL document CHEMBL3603779, “Identification and Optimization of Benzimidazole Sulfonamides as Orally Bioavailable Sphingosine 1-Phosphate Receptor 1 Antagonists with in Vivo Activity” (J Med Chem, 2015).
pEC50, pIC50: −log10 of the molar value. Values after ≈ are worked out from the molar mass of the structure shown. Active and inactive are the calls of the source. No cut-off for these calls is given here.

How the values were obtained:
[1] = Unbound fraction in mouse plasma at 10 uM by LCMS/MS detection based equilibrium dialysis method; format: ADME, cell-free
[2] = Intrinsic clearance in dog hepatocytes assessed per 10^6 cells at 1 uM after 0.5 to 120 mins by LCMS/MS method; format: ADME, cell-based, Canis lupus familiaris, Hepatocyte; settings: read-out: CLH
[3] = target: T1, Cytochrome P450 3A4 (Homo sapiens, UniProt P08684); assay: Induction of CYP3A4 activation in human hepatocytes at 10 uM incubated for 48 hrs using testosterone substrate relative to rifampicin; format: ADME, cell-based, Hepatocyte
T1 sequence (P08684 whole entry): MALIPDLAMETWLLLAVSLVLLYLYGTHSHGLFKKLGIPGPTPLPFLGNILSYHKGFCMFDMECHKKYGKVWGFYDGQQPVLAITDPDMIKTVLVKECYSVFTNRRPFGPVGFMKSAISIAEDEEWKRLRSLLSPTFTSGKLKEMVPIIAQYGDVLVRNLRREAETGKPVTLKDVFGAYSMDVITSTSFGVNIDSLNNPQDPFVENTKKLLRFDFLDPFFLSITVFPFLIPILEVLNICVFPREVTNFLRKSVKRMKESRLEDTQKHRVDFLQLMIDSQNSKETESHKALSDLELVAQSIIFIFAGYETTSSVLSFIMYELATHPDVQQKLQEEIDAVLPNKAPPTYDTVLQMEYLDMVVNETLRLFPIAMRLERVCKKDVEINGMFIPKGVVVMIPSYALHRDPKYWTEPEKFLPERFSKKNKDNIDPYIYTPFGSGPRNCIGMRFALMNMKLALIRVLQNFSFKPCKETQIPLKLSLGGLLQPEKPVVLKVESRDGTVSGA
How it was run: (§1)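 Human hepatocyte CYP3A induction, testosterone probe with 6-β-hydroxytestosterone as marker; activity expressed as % of the rifampicin response; hepatocytes from two donors tested.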

[4] = Oral bioavailability in Han Wistar rat at 10 mg/kg by LCMS/MS method; format: ADME, organism-based; settings: in vivo
[5] = tested on: Mus musculus; assay: Inhibition of FGF-S1P-stimulated angiogenesis in 129s1/SvImJ mouse assessed as reduction in hemoglobin level at 10 mg/kg, po administered once-daily for 4 days by spectrophotometry based matrigel plug angiogenesis assay; format: functional, organism-based
How it was run: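 Matrigel (0.5 mL) with 2 µg/mL β-FGF and 1 µM S1P injected subcutaneously in the ventral region of female 129s1/SvImJ mice. Oral dosing at 10 mg/kg once daily on days 5-8 post-implant (5 per cohort); vehicle 0.5% HPMC, 0.1% Tween 80. Controls also include Matrigel without factors. Hemoglobin per gram of plug gel quantified.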

[6] = Half life in Han Wistar rat at 4 mg/kg, iv by LCMS/MS method; format: ADME, organism-based; settings: in vivo
[7] = target: T2, Nuclear receptor subfamily 1 group I member 2 (Homo sapiens, UniProt O75469); assay: Activation of human PXR expressed in human HepG2 cells co-expressing CYP3A4 assessed as CYP3A4 activation at 10 uM by luciferase reporter gene assay relative to rifampicin; format: ADME, cell-based; settings: hepg2, 10 µM
T2 sequence (O75469 whole entry): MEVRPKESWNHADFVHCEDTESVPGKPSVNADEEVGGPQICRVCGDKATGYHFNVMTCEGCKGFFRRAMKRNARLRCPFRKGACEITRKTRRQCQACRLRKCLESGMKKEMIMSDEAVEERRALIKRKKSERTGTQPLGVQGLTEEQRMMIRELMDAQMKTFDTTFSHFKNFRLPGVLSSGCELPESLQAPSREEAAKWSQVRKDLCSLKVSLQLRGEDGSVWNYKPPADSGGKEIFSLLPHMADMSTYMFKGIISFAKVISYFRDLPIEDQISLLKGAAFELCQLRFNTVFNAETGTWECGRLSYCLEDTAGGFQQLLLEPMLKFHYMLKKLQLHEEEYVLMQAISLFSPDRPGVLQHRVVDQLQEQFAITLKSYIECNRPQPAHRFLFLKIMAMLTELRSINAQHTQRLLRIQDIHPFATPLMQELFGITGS
How it was run: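 Single-concentration PXR reporter gene screen, compound at 10 μM; activation expressed as a percentage of the response to rifampicin, also at 10 μM.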

[8] = Intrinsic clearance in human hepatocytes assessed per 10^6 cells at 1 uM after 0.5 to 120 mins by LCMS/MS method; format: ADME, cell-based, Hepatocyte; settings: read-out: CLH
[9] = Unbound fraction in dog plasma at 10 uM by LCMS/MS detection based equilibrium dialysis method; format: ADME, cell-free, Canis lupus familiaris
[10] = target: Cytochrome P450 2D6 (Homo sapiens, UniProt P10635); assay: Inhibition of CYP2D6 in human liver microsomes incubated for 5 mins in presence of NADPH and specific substrates by LC/MS/MS method; format: ADME
Chain of Cytochrome P450 2D6 (P10635 whole entry): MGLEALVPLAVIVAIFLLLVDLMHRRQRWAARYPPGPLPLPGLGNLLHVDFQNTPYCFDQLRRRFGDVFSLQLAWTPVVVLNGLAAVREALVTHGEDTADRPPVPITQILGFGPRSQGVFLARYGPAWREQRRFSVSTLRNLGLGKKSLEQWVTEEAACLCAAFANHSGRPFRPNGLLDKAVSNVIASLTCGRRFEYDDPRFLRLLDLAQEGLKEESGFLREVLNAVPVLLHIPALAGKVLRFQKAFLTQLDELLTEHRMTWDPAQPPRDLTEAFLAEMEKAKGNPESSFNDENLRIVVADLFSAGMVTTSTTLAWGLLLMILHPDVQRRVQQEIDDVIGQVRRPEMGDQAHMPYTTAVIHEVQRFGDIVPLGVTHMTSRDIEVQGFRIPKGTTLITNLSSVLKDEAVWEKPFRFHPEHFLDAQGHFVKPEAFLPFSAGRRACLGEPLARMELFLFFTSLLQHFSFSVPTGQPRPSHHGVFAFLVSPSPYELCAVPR

[11] = Unbound fraction in rat plasma at 10 uM by LCMS/MS detection based equilibrium dialysis method; format: ADME, cell-free
[12] = Aqueous equilibrium solubility in pH 7.4 phosphate buffer incubated for 24 hrs by HPLC-UV and MS method; format: physicochemical
[13] = Lipophilicity, log D of the compound at pH 7.4; format: physicochemical; settings: buffer
[14] = target: Cytochrome P450 2C9 (Homo sapiens, UniProt P11712); assay: Inhibition of CYP2C9 in human liver microsomes incubated for 5 mins in presence of NADPH and specific substrates by LC/MS/MS method; format: ADME
Chain of Cytochrome P450 2C9 (P11712 whole entry): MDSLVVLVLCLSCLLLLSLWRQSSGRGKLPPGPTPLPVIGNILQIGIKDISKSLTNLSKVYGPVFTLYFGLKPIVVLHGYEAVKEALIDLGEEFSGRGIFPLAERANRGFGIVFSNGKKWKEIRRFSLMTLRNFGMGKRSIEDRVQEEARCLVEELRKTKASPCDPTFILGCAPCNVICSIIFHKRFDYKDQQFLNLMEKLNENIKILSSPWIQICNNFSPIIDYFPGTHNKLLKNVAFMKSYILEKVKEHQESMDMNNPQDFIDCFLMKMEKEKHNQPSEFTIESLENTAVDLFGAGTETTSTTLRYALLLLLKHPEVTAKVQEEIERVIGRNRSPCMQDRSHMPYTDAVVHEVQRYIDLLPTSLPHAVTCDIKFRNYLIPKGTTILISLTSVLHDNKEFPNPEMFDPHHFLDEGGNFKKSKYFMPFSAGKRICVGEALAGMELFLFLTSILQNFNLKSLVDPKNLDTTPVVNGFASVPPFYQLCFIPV

[15] = target: T3, Cytochrome P450 3A5 (Homo sapiens, UniProt P20815); assay: Induction of CYP3A5 activation in human hepatocytes at 10 uM incubated for 48 hrs using testosterone substrate relative to rifampicin; format: ADME, cell-based, Hepatocyte; how it was run: as §1
T3 sequence (P20815 whole entry): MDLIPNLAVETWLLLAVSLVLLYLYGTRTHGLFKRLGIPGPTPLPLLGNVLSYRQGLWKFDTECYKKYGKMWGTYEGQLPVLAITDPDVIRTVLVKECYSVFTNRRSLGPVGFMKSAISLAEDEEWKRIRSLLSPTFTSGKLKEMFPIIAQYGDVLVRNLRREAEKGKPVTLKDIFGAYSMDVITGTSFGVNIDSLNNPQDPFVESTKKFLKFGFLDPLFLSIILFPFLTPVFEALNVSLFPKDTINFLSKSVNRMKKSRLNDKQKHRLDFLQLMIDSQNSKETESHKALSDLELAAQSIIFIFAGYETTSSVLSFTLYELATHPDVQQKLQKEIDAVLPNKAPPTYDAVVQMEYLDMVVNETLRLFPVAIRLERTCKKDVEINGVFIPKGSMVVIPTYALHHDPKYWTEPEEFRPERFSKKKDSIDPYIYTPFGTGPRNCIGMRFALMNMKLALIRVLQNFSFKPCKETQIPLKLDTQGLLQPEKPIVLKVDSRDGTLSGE

[16] = Intrinsic clearance in mouse hepatocytes assessed per 10^6 cells at 1 uM after 0.5 to 120 mins by LCMS/MS method; format: ADME, cell-based, Hepatocyte; settings: read-out: CLH
[17] = target: T4, Cytochrome P450 1A2 (Homo sapiens, UniProt P05177); assay: Inhibition of CYP1A2 in human liver microsomes incubated for 5 mins in presence of NADPH and specific substrates by LC/MS/MS method; format: ADME
T4 sequence (P05177 whole entry): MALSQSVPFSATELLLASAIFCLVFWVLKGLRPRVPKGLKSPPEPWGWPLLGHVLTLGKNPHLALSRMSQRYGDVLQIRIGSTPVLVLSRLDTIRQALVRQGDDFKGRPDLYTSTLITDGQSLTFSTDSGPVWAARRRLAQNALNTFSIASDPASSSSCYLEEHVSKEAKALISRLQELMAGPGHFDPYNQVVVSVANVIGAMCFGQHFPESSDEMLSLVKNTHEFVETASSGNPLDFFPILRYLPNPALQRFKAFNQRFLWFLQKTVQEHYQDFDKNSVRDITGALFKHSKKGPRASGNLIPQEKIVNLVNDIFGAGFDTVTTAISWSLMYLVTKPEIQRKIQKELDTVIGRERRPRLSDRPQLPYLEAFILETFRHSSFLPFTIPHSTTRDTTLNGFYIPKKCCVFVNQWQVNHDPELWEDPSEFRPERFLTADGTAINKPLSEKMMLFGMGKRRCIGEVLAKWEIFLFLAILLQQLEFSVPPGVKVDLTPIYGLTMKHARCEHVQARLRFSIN

[18] = target: T3, Cytochrome P450 3A5; assay: Inhibition of CYP3A5 in human liver microsomes incubated for 5 mins in presence of NADPH and specific substrates by LC/MS/MS method; format: ADME
[19] = Cmax in Han Wistar rat at 10 mg/kg, po by LCMS/MS method; format: ADME, organism-based; parameters: dose 10 mg/kg, route oral; settings: in vivo
[20] = Intrinsic clearance in rat hepatocytes assessed per 10^6 cells at 1 uM after 0.5 to 120 mins by LCMS/MS method; format: ADME, cell-based, Hepatocyte; settings: read-out: CLH
[21] = target: T1, Cytochrome P450 3A4; assay: Inhibition of CYP3A4 in human liver microsomes incubated for 5 mins in presence of NADPH and specific substrates by LC/MS/MS method; format: ADME
[22] = Unbound fraction in human plasma at 10 uM by LCMS/MS detection based equilibrium dialysis method; format: ADME, cell-free
[23] = target: Cytochrome P450 2C19 (Homo sapiens, UniProt P33261); assay: Inhibition of CYP2C19 in human liver microsomes incubated for 5 mins in presence of NADPH and specific substrates by LC/MS/MS method; format: ADME
Chain of Cytochrome P450 2C19 (P33261 whole entry): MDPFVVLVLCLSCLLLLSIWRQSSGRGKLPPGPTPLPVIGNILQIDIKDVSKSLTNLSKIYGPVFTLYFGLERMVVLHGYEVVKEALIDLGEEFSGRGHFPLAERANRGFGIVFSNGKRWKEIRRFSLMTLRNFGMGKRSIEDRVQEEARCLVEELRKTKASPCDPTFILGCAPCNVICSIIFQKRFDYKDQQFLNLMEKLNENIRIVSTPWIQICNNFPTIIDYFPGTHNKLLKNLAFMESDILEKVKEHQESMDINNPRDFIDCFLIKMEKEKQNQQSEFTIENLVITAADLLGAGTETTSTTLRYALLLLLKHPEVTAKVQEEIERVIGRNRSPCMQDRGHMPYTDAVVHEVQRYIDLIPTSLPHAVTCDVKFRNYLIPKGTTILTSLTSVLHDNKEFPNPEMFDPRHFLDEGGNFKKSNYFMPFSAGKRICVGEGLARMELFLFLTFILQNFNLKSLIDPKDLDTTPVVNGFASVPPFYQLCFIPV

[24] = target: Sphingosine 1-phosphate receptor 1 (Homo sapiens, UniProt P21453); assay: Antagonist activity against human S1P1 receptor expressed in human U2OS cells co-expressing GFP assessed as inhibition of S1P-induced receptor translocation; format: cell-based
Chain of Sphingosine 1-phosphate receptor 1 (P21453 whole entry): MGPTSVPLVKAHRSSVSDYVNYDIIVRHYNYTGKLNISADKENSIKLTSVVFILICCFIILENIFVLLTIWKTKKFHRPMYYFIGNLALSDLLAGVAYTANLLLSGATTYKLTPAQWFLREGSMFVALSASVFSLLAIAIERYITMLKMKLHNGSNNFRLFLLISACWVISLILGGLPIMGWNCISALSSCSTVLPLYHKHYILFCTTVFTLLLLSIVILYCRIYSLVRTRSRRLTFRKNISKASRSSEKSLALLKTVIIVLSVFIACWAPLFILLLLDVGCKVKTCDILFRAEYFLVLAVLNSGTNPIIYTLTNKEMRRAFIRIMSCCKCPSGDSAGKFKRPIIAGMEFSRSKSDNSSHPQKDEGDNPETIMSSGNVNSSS
How it was run: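 Cellular S1P1 translocation (internalization) assay with antagonist; EC50 reported as mean of at least three separate determinations ± standard deviation.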

[25] = Clearance in beagle dog at 2.5 mg/kg, iv by LCMS/MS method; format: ADME, organism-based, Canis lupus familiaris; settings: in vivo

Row | fraction unbound at 10 µM [1] | hepatocyte CLint at 1 µM [2] | Activity [3] | bioavailability [4] | Activity [7] | hepatocyte CLint at 1 µM [8] | fraction unbound at 10 µM [9] | pIC50 [10] | fraction unbound at 10 µM [11] | solubility thermodynamic at 24 h [12] | logD [13] | pIC50 [14] | Activity [15] | hepatocyte CLint at 1 µM [16] | pIC50 [17] | pIC50 [18] | Cmax [19] | hepatocyte CLint at 1 µM [20] | pIC50 [21] | SMILES | inhibition [5] | further results
1 | 0.41 | 1.7 µL/min/1e6 cells | < 40% | 93% | 20% | 0.2 µL/min/1e6 cells | 0.5 | < 4.70 | 0.18 | > 1000 µM | 1.6 | < 4.70 | < 40% | 2.5 µL/min/1e6 cells | < 4.70 | < 4.70 | 21.7 µM | 3.9 µL/min/1e6 cells | < 4.70 | CCn1c([C@@H](C)NS(=O)(=O)c2ccc(C#N)nc2)nc2cnc(C3CC3)cc21 | Active | half-life [6]: 2.9 h; fraction unbound at 10 µM [22]: 0.19; pIC50 [23]: < 4.70; pEC50 [24]: 8.40
2 | 0.53 | 2.4 µL/min/1e6 cells | < 40% | 87% | 15% | 1.2 µL/min/1e6 cells | 0.36 | < 4.70 | 0.32 | 765 µM (≈ 325 µg/mL) | 1.3 | < 4.70 | < 40% | 0.3 µL/min/1e6 cells | < 4.70 | < 4.70 | 13.3 µM | 2.1 µL/min/1e6 cells | < 4.70 | CCn1c([C@@H](C)NS(=O)(=O)c2ccc(C#N)nc2)nc2cnc(C(F)(F)F)cc21 | Active | clearance [25]: 2 mL/min/kg; fraction unbound at 10 µM [22]: 0.24; pIC50 [23]: < 4.70; pEC50 [24]: 8.15
